# Source: ChEMBL document CHEMBL5712887, “Disruption of BRD4 at H3K27Ac-enriched enhancer region correlates with decreased c-Myc expression in Merkel cell carcinoma” (Epigenetics, 2015)
# Active and inactive are the calls of the source. The calls are words filed in the database; no cut-off is given here.
# What was measured:
# MCC-3 [1] = assay: Antitumor activity against human MCC-3 cells xenografted in NSG mouse assessed as reduction in c-Myc mRNA expression at 50 mg/kg, ip administered daily for 3 weeks and measured post-last dose by qRT-PCR analysis; assay type: functional, organism-based
# Method in brief: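 Excised xenograft tumours from NSG mice dosed i.p. daily for 3 weeks (vehicle 10% 2-hydroxypropyl-β-cyclodextrin in water) versus vehicle group. c-Myc mRNA measured by qRT-PCR on 3 biological replicates.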
# [2] = Antitumor activity against human MCC-3 cells xenografted in NSG mouse assessed as reduction in tumor volume at 50 mg/kg, ip administered daily for 3 weeks and measured post-last dose by caliper method relative to control; assay type: functional; design: scale not given: the % may be the effect or the level left
# MCC-3 [3] = assay: Antitumor activity against human MCC-3 cells xenografted in NSG mouse assessed as effect on H3K27Ac expression at 50 mg/kg, ip administered daily for 3 weeks and measured post-last dose by immunoblotting method; assay type: functional, organism-based
# Method in brief: (§1)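 Tumours excised at endpoint from NSG mice bearing subcutaneous flank xenografts (~100 mm3 at randomisation), dosed i.p. daily for 3 weeks, vehicle 10% 2-hydroxypropyl-β-cyclodextrin in water. Lysates resolved by SDS-PAGE, electroblotted to PVDF (200V, 2 h). Membranes blocked in 5% milk, primary antibody overnight at 4°C, then secondary 1 h, and detected by ECL.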
# [4] = Antitumor activity against human MKL-1 cells xenografted in NSG mouse assessed as reduction in tumor volume at 50 mg/kg, ip administered daily for 3 weeks and measured post-last dose by caliper method relative to control; assay type: functional; design: scale not given: the % may be the effect or the level left
# Method in brief: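 NSG mice with subcutaneous flank xenografts (MKL-1: 2 × 10^7 cells in matrigel), randomised at ~100 mm3 (n ≥ 7 per group). Dosed i.p. daily for 3 weeks; vehicle 10% 2-hydroxypropyl-β-cyclodextrin in water. Calipers, volume = L2 × W/2; final tumour volume, mean ± SEM, Mann-Whitney test.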
# MCC-3 [5] = assay: Antitumor activity against human MCC-3 cells xenografted in NSG mouse assessed as reduction in c-Myc expression at 50 mg/kg, ip administered daily for 3 weeks and measured post-last dose by immunoblotting method; assay type: functional, organism-based; method in brief: as §1
# MCC-3 [6] = assay: Antitumor activity against human MCC-3 cells xenografted in NSG mouse assessed as effect on BRD4 expression at 50 mg/kg, ip administered daily for 3 weeks and measured post-last dose by immunoblotting method; assay type: functional, organism-based; method in brief: as §1
# Mus musculus = assay: In vivo disruption of BRD4 occupancy at the putative c-Myc super-enhancer region in human MCC-3 cells xenografted NSG mouse at 50 mg/kg, ip administered daily for 3 weeks and measured post-last dose by ChIP-qPCR analysis; assay type: functional, organism-based
# Method in brief: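 Frozen xenograft tumours crosslinked with 1% formaldehyde for 10 min, quenched with 0.125 M glycine, lysed and sonicated. Anti-BRD4 IP on anti-rabbit IgG beads. SYBR qPCR with primers at the putative c-Myc super-enhancer, plus control regions 5000 bp up- and downstream. 3 biological replicates, vehicle versus treated.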
# [7] = Toxicity in human MCC-3 cells xenografted NSG mouse assessed as effect on body weight at 50 mg/kg, ip administered daily for 3 weeks; assay type: organism-based; conditions: in vivo, 504 h
# Method in brief: (§2)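 Mice with subcutaneous xenografts dosed i.p. daily for 3 weeks (vehicle 10% 2-hydroxypropyl-β-cyclodextrin in water) and monitored daily. Toxicity judged from body weight, food and water intake, activity and general examination.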
# [8] = Toxicity in human MCC-3 cells xenografted NSG mouse assessed as effect on food intake at 50 mg/kg, ip administered daily for 3 weeks; assay type: organism-based; conditions: in vivo, 504 h; method in brief: as §2
# [9] = Toxicity in human MCC-3 cells xenografted NSG mouse assessed as effect on water intake at 50 mg/kg, ip administered daily for 3 weeks; assay type: organism-based; conditions: in vivo, 504 h; method in brief: as §2
# [10] = Toxicity in human MCC-3 cells xenografted NSG mouse assessed as effect on activity at 50 mg/kg, ip administered daily for 3 weeks; assay type: organism-based; conditions: in vivo, 504 h; method in brief: as §2
# [11] = Toxicity in human MKL-1 cells xenografted NSG mouse assessed as effect on body weight at 50 mg/kg, ip administered daily for 3 weeks; assay type: organism-based; conditions: in vivo, 504 h; method in brief: as §2
# [12] = Toxicity in human MCC-3 cells xenografted NSG mouse assessed as effect on general examination at 50 mg/kg, ip administered daily for 3 weeks; assay type: organism-based; conditions: in vivo, 504 h; method in brief: as §2
# [13] = Toxicity in human MKL-1 cells xenografted NSG mouse assessed as effect on food intake at 50 mg/kg, ip administered daily for 3 weeks; assay type: organism-based; conditions: in vivo, 504 h; method in brief: as §2
# [14] = Toxicity in human MKL-1 cells xenografted NSG mouse assessed as effect on water intake at 50 mg/kg, ip administered daily for 3 weeks; assay type: organism-based; conditions: in vivo, 504 h; method in brief: as §2
# [15] = Toxicity in human MKL-1 cells xenografted NSG mouse assessed as effect on activity at 50 mg/kg, ip administered daily for 3 weeks; assay type: organism-based; conditions: in vivo, 504 h; method in brief: as §2
# [16] = Toxicity in human MKL-1 cells xenografted NSG mouse assessed as effect on general examination at 50 mg/kg, ip administered daily for 3 weeks; assay type: organism-based; conditions: in vivo, 504 h; method in brief: as §2
compound,measurement,setting,value
Cc1sc2c(c1C)C(c1ccc(Cl)cc1)=N[C@@H](CC(=O)OC(C)(C)C)c1nnc(C)n1-2,Activity,MCC-3 [1],Active
same,Activity,[2],75.6%
same,Activity,MCC-3 [3],inactive
same,Activity,[4],48.9%
same,Activity,MCC-3 [5],Active
same,Activity,MCC-3 [6],inactive
same,Activity,Mus musculus,Active
same,Activity,[7],Non-Toxic
same,Activity,[8],Non-Toxic
same,Activity,[9],Non-Toxic
same,Activity,[10],Non-Toxic
same,Activity,[11],Non-Toxic
same,Activity,[12],Non-Toxic
same,Activity,[13],Non-Toxic
same,Activity,[14],Non-Toxic
same,Activity,[15],Non-Toxic
same,Activity,[16],Non-Toxic
